# The list is not random: actives were taken first. Their share in the collection is about 3.9%.
# CRFBP-R2 agonist: agonists of human CRF-binding protein/CRF-R2 receptor complex; activation, % at 13.2 µM; 350,000 compounds, 0.46% hits; HEK293 CRF-R2/CRF-BP, calcium dye fluorescence (FLIPR); percent of saturating CRF peptide response;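 active = activation of at least 50%, plus an integration ratio under a set limit after plate pattern correction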;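 note: plate controls were neutral control wells without compound for no effect and CRF at EC100 for full effect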
# CRFBP-R2 block: antagonists of CRF-binding protein/CRF-R2 receptor complex. HEK293 CRF-R2/CRF-BP, CRF-induced calcium fluorescence. inhibition, % at 11.8 µM. 350,000 compounds, 0.59% hits. AID 588475;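 active = inhibition of the ligand-induced calcium signal above about 50% at the single tested concentration, limit read from the data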
# ANO1 block: inhibitors of mouse TMEM16A calcium-activated chloride channel | Q8BHY3 | HEK293 TMEM16A/YFP iodide influx fluorescence, ionomycin | normalized B-score (activity score, 25-100; higher = stronger inhibition) at 10 µM | 310,000 compounds, 1.2% hits | AID 588511;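 active = ratio plate-corrected score three or more library SD toward inhibition, starting fluorescence score within five deviations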;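 note: score derived from kinetic fluorescence span divided by baseline fluorescence per well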
# TMEM16A act: mouse TMEM16A channel activation, primary screen; Q8BHY3; HEK293 TMEM16A/YFP-H148Q/I152L, iodide quench fluorescence; hits give low values; B-score at 10 µM; 340,000 compounds, 0.3% hits;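 active = fluorescence-ratio B-score plate-corrected deviation score at least 3 library SD below zero, with starting fluorescence score within 5 deviations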;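 note: channel opened by trigger with iodide after compound preincubation; score built on the fluorescence ratio of max minus min over baseline; more negative score means more quench and so TMEM16A activation or potentiation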
# TAAR1 antag: human TAAR1 antagonism | Q96RJ0 | CHO RD-HGA16 TAAR1, Fluo-8 calcium fluorescence, antagonist | inhibition, % at 3 µM | 360,000 compounds, 1.5% hits;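 active = inhibition above a per-plate cutoff, the mean inhibition of test compounds on that plate plus 3 SD, cut at about 49% in these data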;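 note: 0% = DMSO plus EC80 beta-PEA response and 100% = DMSO alone without agonist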
#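 Assay system: RD-HGA16 CHO cells with stable hTAAR1 and Gα16 / Reagent: EC80 β-phenethylamine stimulus / Doses: 3 µM, single point / Timing: dye loading 75 min at 37 °C, then 30 min room temperature / Measured by: Fluo-8 intracellular calcium dye fluorescence, real-time kinetic reads / Controls: vehicle wells and EC80 agonist wells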
# TAAR1 agonist: agonists of human TAAR1; CHO RD-HGA16 TAAR1, Fluo-8 calcium fluorescence; vehicle wells 0%, saturating PEA agonist 100%; activation, % at 3 µM; 360,000 compounds, 0.99% hits;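 active = activation above the mean activation of all test compounds in the run plus 3 SD, cut at about 38% in these data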
#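 Benchmarks: low control DMSO, high control PEA (EC100); System: CHO RD-HGA16 cells carrying human TAAR1 plus Gα16; Detection: Fluo-8 fluorescence, 5 s baseline then 140 s kinetic read; Schedule: 17-24 h plating, Fluo-8 75 min 37 °C, 30 min RT; Read-out basis: % activation from peak over basal fluorescence ratio, DMSO-to-PEA scaled.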
# TAAR1 ag conf: human TAAR1 agonism, confirmed | 2,400 compounds, 82% hits | AID 651783 | shares compounds with TAAR1 agonist | CHO RD-HGA16 TAAR1, Fluo-8 calcium fluorescence; scaled: DMSO 0%, maximal phenethylamine 100% | activation, % at 3 µM;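 active = activation above a cutoff set at the run's mean compound activation plus 3 SD, cut at about 39% in these data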
# Ga16 ag counter: nonselective agonism, TAAR1 counter-screen | shares compounds with TAAR1 agonist | CHO-Ga16 parental, Fluo-8 calcium fluorescence; normalized to maximal ATP response, DMSO zero | activation, % at 3 µM | 2,400 compounds, 50% hits | AID 651787;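 active = activation above the run cutoff, the mean activation over all tested wells plus 3 SD, cut at about 12% in these data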;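 note: 0% = DMSO wells and 100% = maximal ATP response on the peak over basal ratio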
# TAAR1 desensitize: TAAR1 response desensitization, agonist counter-screen; 2,400 compounds, 46% hits; inhibition, % at 3 µM; shares compounds with TAAR1 agonist; CHO RD-HGA16 hTAAR1, Fluo-8 calcium, beta-PEA response inhibition;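 active = inhibition above the run cutoff, the mean inhibition of all test compounds plus 3 SD, cut at about 49% in these data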;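 note: beta-PEA stimulus applied at its EC80; loss of beta-PEA calcium signal after compound pretreatment read as receptor desensitization; 0% = DMSO with beta-PEA at EC80 and 100% = DMSO alone without agonist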
# Ga16 nonsel ant: nonselective Ga16 antagonist in TAAR1 agonist counter-screen | shares compounds with TAAR1 agonist | CHO-Ga16 ATP-induced calcium, Fluo-8 fluorescence | inhibition, % at 3 µM | 2,400 compounds, 39% hits | AID 651952;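 active = inhibition above the plate's mean compound inhibition plus 3 SD, computed per plate, cut at about 22% in these data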;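 note: 0% = EC80 ATP with DMSO and 100% = DMSO wells without ATP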
# * = called active by the depositor; i = inactive; . = not tested or not shown.
SMILES,CRFBP-R2 agonist,CRFBP-R2 block,ANO1 block,TMEM16A act,TAAR1 antag,TAAR1 agonist,TAAR1 ag conf,Ga16 ag counter,TAAR1 desensitize,Ga16 nonsel ant
Cc1ccc2nc(-c3ccccc3)cc(C(=O)N3CCc4ccccc4C3)c2c1,9.3,-0.1,i,i,17.2,71.9*,68.2*,2.4,25.0,19.6
CC1=C(C)CS(=O)N(S(=O)(=O)c2ccccc2)C1 (stereo unspecified),16.7,-16.9,i,i,9.1,72.8*,67.7*,32.8*,22.9,20.7
CCCCn1nnnc1C(c1cc2ccccc2o1)N1CCCN(C(=O)OC(C)(C)C)CC1 (stereo unspecified),.,.,.,.,19.7,0.1,.,.,.,.
Cc1ccc(NC(=O)c2ccc3nsnc3c2)c(Cl)c1,0.8,4.7,i,i,47.3,57.1*,15.0,-0.9,11.1,1.4
O=c1cc(N2CCc3ccccc3C2)[nH]c(=O)n1-c1ccccc1Cl,-1.3,7.9,i,i,26.7,78.7*,61.9*,3.6,2.3,12.3
O=C(O)c1ccc(/C=N/Nc2ccc(F)cc2F)cc1,5.0,-12.7,i,i,21.3,88.3*,43.6*,20.7*,12.5,11.5
CCC(=O)N1Cc2cc(C(=O)N(C)C)nc(-c3cccc(-c4cncnc4)c3)c2[C@@H]1CCO,.,.,.,.,-6.6,0.7,.,.,.,.
CC(C)c1ccc(N2C(=O)[C@@H]3Cc4ccccc4CN3C2=O)cc1,4.5,-31.8,i,i,81.7*,83.8*,76.5*,46.0*,64.1*,46.9*
CCOC(=O)N1CCC(N(CCOC)C(=O)Nc2ccc(CC)cc2)CC1,-1.4,-12.6,i,i,-0.1,17.2,.,.,.,.
Cc1ccc(-n2c(=O)cc(N3CCc4ccccc4C3)[nH]c2=O)cc1,1.9,-30.9,i,i,2.8,87.2*,4.0,0.2,8.6,5.7
CCc1c(C(=O)NCCc2cccc(C)c2)[nH]c(C)c1C(C)=O,-0.1,-4.6,i,i,26.1,68.2*,53.1*,9.1,25.8,24.3*
COC(=O)CCc1ccc(O)cc1,-0.6,7.1,i,i,-10.2,0.7,.,.,.,.
COc1ccccc1CCNC(=O)C(=O)NCC1OCCN1S(=O)(=O)c1ccccc1 (stereo unspecified),-3.2,-20.4,i,i,5.2,47.4*,69.3*,0.8,34.2,4.6
S=C(NCCc1ccccc1)N1CCn2cccc2C1c1cccnc1 (stereo unspecified),-3.8,-9.5,i,i,12.7,56.5*,62.2*,3.5,36.5,26.6*
Cc1ccc(C)c(N2CN(CCC3=CCCCC3)CNC2=S)c1,0.2,-16.2,i,i,22.9,58.8*,52.9*,0.8,58.6*,13.9
CSC[C@H]1CN(c2ccc(Br)cc2)C(=O)[C@@H]1CC(=O)Nc1ccc(Br)cc1,0.6,-10.5,.,.,-2.2,1.6,.,.,.,.
Cc1ccc2c(c1)c(C1=c3ccccc3=NC1=O)c(O)n2C,-0.8,2.6,i,i,24.9,63.3*,39.2*,16.2*,31.1,25.2*
COC(=O)c1c(NC(=O)CN2C(=O)C(=O)N(CC(C)C)C2=O)sc(C)c1C,-1.1,-6.3,i,i,-21.6,-0.5,.,.,.,.
Cc1cc(/C=N/NC(N)=S)c(C)n1-c1cccc(Cl)c1,1.4,-106.0,i,i,12.0,20.8,.,.,.,.

# Compound activity from PubChem.
